Key:
[1] = Cytotoxicity against human MT4 cells after 96 hrs by MTT assay; assay type: cell-based
Method in brief: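 Exponentially growing mock-infected MT-4 cells were seeded at 1 × 10⁵ cells/ml in RPMI-1640 with 10% FCS, penicillin G and streptomycin. They were incubated with serial compound dilutions at 37 °C in humidified 5% CO₂, and viability was read by MTT after 96 h. CC50 is the concentration reducing viability by 50%, as the mean of three independent determinations.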

[2] = tested on: Human immunodeficiency virus 1; experiment: Antiviral activity against azidothymidine-resistant HIV1 infected in human MT4 cells assessed as protection from virus-induced cytopathogenicity after 4 days by MTT assay; assay type: functional, organism-based; conditions: Human immunodeficiency virus 1, MT4, 96 h
Method in brief: (§1)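 MT-4 cells, acutely infected at m.o.i. 0.01, were used to read inhibition of HIV-1-induced cytopathogenicity. Compounds were made as 100 mM DMSO stocks and diluted in culture medium. Viability was read by MTT. EC50 is the concentration giving 50% protection, as the mean (+SD) of three independent determinations.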

[3] = Chemical stability assessed as chemical hydrolysis half life in RPMI-1640 culture medium by HPLC analysis; assay type: physicochemical
Method in brief: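 Chemical hydrolysis of the compounds was followed in RPMI-1640 medium alone.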

[4] = tested on: Human immunodeficiency virus 1; experiment: Antiviral activity against efavirenz-resistant HIV1 infected in human MT4 cells assessed as protection from virus-induced cytopathogenicity after 4 days by MTT assay; assay type: functional, organism-based; conditions: Human immunodeficiency virus 1, MT4, 96 h; method in brief: as §1
[5] = tested on: Human immunodeficiency virus 1; experiment: Antiviral activity against HIV1 3B infected in human MT4 cells assessed as protection from virus-induced cytopathogenicity after 4 days by MTT assay; assay type: functional, organism-based; conditions: Human immunodeficiency virus 1, 3B, MT4, 96 h; method in brief: as §1
[6] = tested on: Human immunodeficiency virus 1; experiment: Antiviral activity against MDR1-resistant HIV1 infected in human MT4 cells assessed as protection from virus-induced cytopathogenicity after 4 days by MTT assay; assay type: functional, organism-based; conditions: Human immunodeficiency virus 1, MT4, 96 h; method in brief: as §1
[7] = tested on: Human immunodeficiency virus 1; experiment: Antiviral activity against non-nucleoside reverse transcriptase inhibitor-resistant HIV1 bearing reverse transcriptase N119 (Y181C) mutation infected in human MT4 cells assessed as protection from virus-induced cytopathogenicity after 4 days by MTT assay; assay type: functional, organism-based; conditions: Human immunodeficiency virus 1, MT4, 96 h; method in brief: as §1
[8] = Selectivity index, ratio of CC50 for human MT4 cells to EC50 for HIV1 3B; assay type: toxicity, cell-based; conditions: read-out: Ratio CC50/EC50
[9] = tested on: Human immunodeficiency virus 1; experiment: Antiviral activity against non-nucleoside reverse transcriptase inhibitor-resistant HIV1 bearing reverse transcriptase A17 (K103N, Y181C) mutation infected in human MT4 cells assessed as protection from virus-induced cytopathogenicity after 4 days by MTT assay; assay type: functional, organism-based; conditions: Human immunodeficiency virus 1, MT4, 96 h; method in brief: as §1

| Compound | CC50 at 96 h [1] [nM] | EC50 [2] [nM] | half-life [3] [h] | EC50 [4] [nM] | EC50 [5] [nM] | EC50 [6] [nM] | EC50 [7] [nM] | selectivity ratio [8] | EC50 [9] [nM] |
| --- | --- | --- | --- | --- | --- | --- | --- | --- | --- |
| Cc1ncccc1OP(=O)(OC[C@H]1O[C@@H](n2cc(C)c(=O)[nH]c2=O)C[C@@H]1N=[N+]=[N-])Oc1ccccc1 (some centres not stated) | > 100000 | 4700 | 82.5 | 90 | 100 | 1600 | 80 | > 1000 | 60 |
| Cc1cn([C@H]2C[C@H](N=[N+]=[N-])[C@@H](COP(=O)(Oc3cccnc3)Oc3ccc(Cl)cc3Cl)O2)c(=O)[nH]c1=O (some centres not stated) | > 100000 | 400 | 6.6 | 10 | 10 | 100 | 10 | > 10000 | 8 |
| Cc1cn([C@H]2C[C@H](N=[N+]=[N-])[C@@H](COP(=O)(Oc3ccc(Cl)cc3)Oc3cccnc3)O2)c(=O)[nH]c1=O (some centres not stated) | ≥ 100000 | 1900 | 55 | 10 | 30 | 700 | 40 | > 3330 | 10 |
| O=c1ccn([C@H]2CC[C@@H](CO)O2)c(=O)[nH]1 | > 100000 | – | – | – | > 100000 | – | – | – | – |
| Nc1ncnc2c1ncn2[C@H]1CC[C@@H](CO)O1 | > 100000 | – | – | – | 5200 | – | – | > 19 | – |
| Cc1cn([C@H]2C[C@H](N=[N+]=[N-])[C@@H](COP(=O)(Oc3ccncc3)Oc3cccnc3)O2)c(=O)[nH]c1=O (some centres not stated) | > 100000 | 2300 | 8.55 | 10 | 20 | 1200 | 10 | > 5000 | 7 |
| Cc1cn([C@H]2C[C@H](N=[N+]=[N-])[C@@H](CO)O2)c(=O)[nH]c1=O [ZIDOVUDINE] | 60000 | 600 | – | 10 | – | 100 | 10 | > 6000 | 10 |
| Cc1cn([C@H]2C[C@H](N=[N+]=[N-])[C@@H](COP(=O)(Oc3cccnc3)Oc3cccnc3)O2)c(=O)[nH]c1=O | > 100000 | 700 | 4.92 | 10 | 10 | 100 | 10 | > 10000 | 3 |
| Nc1ncnc2c1ncn2[C@H]1CC[C@@H](COP(=O)(Oc2ccccc2)Oc2cccnc2)O1 (some centres not stated) | > 100000 | 42000 | 88.8 | 16000 | 23000 | 50000 | 30000 | > 4 | 7000 |
| Cc1ccc(OP(=O)(OC[C@H]2O[C@@H](n3cc(C)c(=O)[nH]c3=O)C[C@@H]2N=[N+]=[N-])Oc2ccc(C)nc2)cn1 | > 100000 | 800 | 21.4 | 30 | 40 | 400 | 50 | > 2500 | 10 |
| Cc1cn([C@H]2C[C@H](N=[N+]=[N-])[C@@H](COP(=O)(Oc3ccccc3)Oc3ccncc3)O2)c(=O)[nH]c1=O (some centres not stated) | > 100000 | 400 | 12.8 | 10 | 10 | 100 | 10 | > 10000 | 8 |
| Cc1ccc(OP(=O)(OC[C@H]2O[C@@H](n3cc(C)c(=O)[nH]c3=O)C[C@@H]2N=[N+]=[N-])Oc2ccccc2)cn1 (some centres not stated) | > 100000 | 7000 | 44.4 | 70 | 90 | 1600 | 80 | > 1110 | 40 |
| O=c1ccn([C@H]2CC[C@@H](COP(=O)(Oc3ccncc3)Oc3cccnc3)O2)c(=O)[nH]1 (some centres not stated) | > 100000 | > 100000 | 7 | 7000 | 14000 | ≥ 100000 | 9000 | > 7 | 5000 |
